Screening data (PubChem BioAssay)
PKA-R1A act: activates the PKA-R1A holoenzyme complex; PKA-R1A dissociation, Cy5-IP20 fluorescence polarization; scaled: DMSO 0%, 113 µM cGMP 100%; activation, % at 11.4 µM; P00514+P68181; 0.083% of 340,000 active;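 active = percent activation above the mean of all tested compounds plus 3 SD, cut at about 19% in these data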;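 also: higher means more PKAc released from R1A so a rise in polarization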
APJ antag: APJ receptor antagonism; 0.32% of 330,000 active; inhibition, % at 20 µM; CHO-K1 APJ beta-arrestin complementation, luminescence; P35414;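 active = inhibition above about 40% at 20 µM, limit read from the data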;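 also: cells challenged with 10 nM apelin-13 agonist together with compound; plate controls were apelin-13 plus DMSO wells for no effect and DMSO wells lacking apelin-13 for full effect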
CCR6 antagonist: CCR6 (human) receptor antagonism; P51684; CHO-K1 CCR6 PathHunter beta-arrestin, luminescence, CCL20-stimulated; inhibition, % at 20 µM; 0.49% of 340,000 active; AID 493098;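 active = compounds whose inhibition of the agonist-driven luminescence signal at 20 µM reaches about 50%, limit read from the data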;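 also: cells stimulated with CCL20 at 14 nM final; plate controls were DMSO with CCL20 for no effect and DMSO without agonist for full effect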
APJ agonist: APJ receptor agonism. 0.11% of 330,000 active. activation, % at 20 µM. CHO-K1 APJ PathHunter beta-arrestin, luminescence; 0% DMSO wells, 100% apelin. P35414;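 active = activation more than six SD over the plate average, tested at 20 µM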;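 also: 0% = DMSO alone and 100% = apelin-13 at 10 nM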
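Material: CHO-K1 APJ beta-arrestin complementation cell line; Input: cell density 1000 per well; Incubation: compound stimulation 90 min at 25 °C, detection 60 min; Signal: luminescence from split beta-galactosidase complementation, Galacton Star/Emerald II substrate; Controls: DMSO-only wells as negative, 10 nM Apelin-13 as positive control.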
PKA-R2B act: activators of human PKA-R2B complex | activation, % at 11.4 µM | PKA-R2B holoenzyme dissociation, Cy5-IP20 fluorescence polarization; R2B truncated from residue 108, S112A mutant; 0% DMSO only, 100% 113 µM cGMP | 0.079% of 340,000 active | AID 504700;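 active = activation above a cutoff set at the mean over all compounds plus 3 SD, cut at about 18% in these data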;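 also: higher means more holoenzyme dissociation and a rise in polarization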
CXCR6 inh: blocks human CXCR6 beta-arrestin recruitment | O00574 | AID 602244 | CHO-K1 PathHunter CXCR6 beta-arrestin, luminescence | inhibition, % at 20 µM | 0.36% of 360,000 active; in the data active = inhibition above about 34%, passing the limit was not always enough;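 also: antagonist mode with CXCL16 agonist at 10 nM final; 0% = 10 nM CXCL16 with DMSO and 100% = unstimulated wells without agonist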
Target sequence (O00574 whole entry, looked up): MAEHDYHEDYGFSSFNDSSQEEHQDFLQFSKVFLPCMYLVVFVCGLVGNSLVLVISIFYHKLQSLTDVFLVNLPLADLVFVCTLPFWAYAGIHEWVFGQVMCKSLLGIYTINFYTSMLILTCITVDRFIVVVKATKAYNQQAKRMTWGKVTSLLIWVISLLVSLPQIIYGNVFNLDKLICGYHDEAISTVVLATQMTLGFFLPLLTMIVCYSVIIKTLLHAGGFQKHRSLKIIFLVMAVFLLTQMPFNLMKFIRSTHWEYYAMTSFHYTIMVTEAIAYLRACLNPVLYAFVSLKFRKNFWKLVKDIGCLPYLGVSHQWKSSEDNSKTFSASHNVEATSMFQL
Starred values were filed as active, the others as inactive; nt = no result given. The list is not random: actives were taken first. Their share in the collection is about 0.88%.

SMILES	PKA-R1A act	APJ antag	CCR6 antagonist	APJ agonist	PKA-R2B act	CXCR6 inh
C/C=C(\C)C(=O)OC1[C@H](OC(C)=O)C2(CO)C(CC1(C)C)C1=CCC3C4(C)CCC(O[C@@H]5O[C@H](C(=O)O)[C@@H](O[C@@H]6O[C@H](CO)[C@@H](O)[C@H](O)[C@H]6O)[C@H](O)[C@H]5O[C@H]5O[C@H](CO)[C@@H](O)[C@H](O)[C@H]5O)[C@](C)(CO)C4CCC3(C)[C@]1(C)C[C@H]2O (stereo not given in full)	6.3	nt	94.7*	nt	10.0	81.7*
Cc1ccc(C(CCN(Cc2ccccc2)C(=O)c2ccco2)c2ccco2)cc1 (stereo not given)	-12.5	0.0	51.9*	-0.8	-5.6	15.6
COc1ccc(S(=O)(=O)Cc2ccc(C(=O)NCc3ccco3)o2)cc1	4.4	-5.6	3.0	-3.1	7.1	-1.6
Cc1cc(N2CCN(C)CC2)ccc1NC(=O)c1c2c(nc3ccccc13)CCN(Cc1ccccc1)C2	-13.9	-15.6	0.3	16.0*	-1.0	-11.0
CC(C)(C)C(=O)NC(=S)NNC(=O)c1ccncc1	-2.6	-14.0	18.1	-4.8	3.8	-7.4
CSc1nc(-c2ccccc2)cc(C)c1C#N	4.5	7.0	13.3	-0.7	-8.7	-3.0
Cc1ccccc1N1C(=O)CC(Sc2nnc(-c3ccccc3)o2)C1=O (stereo not given)	0.9	6.1	nt	-2.3	2.2	51.6*
CC1=NNC(=O)/C1=C\c1cn(-c2ccccc2)nc1-c1ccc(Cl)cc1	-13.9	-27.4	-11.2	38.0*	-6.3	-4.0
O=C(Nc1cccc(C(F)(F)F)c1)Oc1ccc(Cl)c2cccnc12	-4.1	nt	77.0*	nt	-5.1	59.7*
Cc1cccc(/C=N/n2c(C3CCCCC3)n[nH]c2=S)c1	0.1	16.9	12.3	-2.9	-15.7	6.6
Cc1ccccc1C(=O)N1CCC(C(=O)N2CCN(c3ncccn3)CC2)CC1	2.1	-6.6	-5.1	-3.7	-6.8	0.6
CC(C)CNC(=O)c1cc([N+](=O)[O-])ccc1N1CCCCC1	-3.4	2.6	41.5	-3.3	8.3	2.0
COc1ccc(NC(=O)Cc2ccccc2)cn1	3.0	-0.1	5.8	0.2	-6.5	-7.1
Fc1cccc(NC(=S)NNc2c3ccccc3nc3ccccc23)c1	-11.2	nt	55.8*	nt	-4.0	37.8
Cc1ccc(Cl)cc1N1C(=O)CC(Sc2ccccc2N)C1=O (stereo not given)	-1.8	nt	nt	nt	13.3	-2.3
COC1=C(OC)C(=O)C(Sc2ccc3ccccc3c2)=CC1=O	5.4	nt	nt	nt	6.1	72.0*
COc1cc(OC)cc(-c2nc3ccccc3c(=O)n2OC(=O)c2ccc(C)c(C)c2)c1	-3.0	-17.1	-11.1	11.1*	-3.8	-6.7
Cc1nc(SCC(=O)NCC2CCCO2)[nH]c(=O)c1C (stereo not given)	17.0	-2.7	8.8	1.6	-5.9	5.3
CC1CN(C(=O)c2cc(S(=O)(=O)N3CCCCC3)ccc2Cl)CC(C)O1 (stereo not given)	5.8	0.8	4.0	-3.0	-4.5	5.3
O=[N+]([O-])c1ccc(P(=O)(Cc2ccccc2)c2ccccc2O)cc1 (stereo not given)	0.1	-9.7	21.1	-5.0	-6.0	13.6
O=C1/C(=C\c2ccc(O)cc2)SC(=S)N1Cc1ccccc1	-8.8	20.1	51.3*	-7.8	-5.0	17.2
O=C(NC1CCCCCC1)c1c2c(nc3ccccc13)CCN(Cc1ccccc1)C2	2.5	-12.3	1.0	-1.1	5.8	15.3
C/C(=N\Nc1ccc(C(=O)c2c(C)cc3ccccn23)cc1[N+](=O)[O-])c1ccc(O)cc1	-6.0	16.7	41.5	-5.0	-1.3	46.7*
Cc1ccc(O)c(N=Nc2ccc(S(=O)(=O)N3CCOCC3)cc2)c1	-10.4	36.9	29.6	-0.1	7.4	9.0
N#CC(C#N)=C1C=CC=CN1/C(=C\c1ccccc1)C(=O)c1cccs1	0.5	24.0	87.2*	-3.5	4.9	9.0
Cc1ccc(-c2ccc(CN3C(C)C(=O)N(Cc4cn(Cc5ccco5)nn4)CCS3(=O)=O)cc2)cc1 (stereo not given)	-2.5	nt	nt	nt	3.1	4.6
COc1ccc(/C=C/C(=O)OCC(=O)Nc2ccc(Cl)c(S(=O)(=O)N(C)C)c2)cc1OC	3.0	-9.3	-8.1	5.1	-0.2	-1.5
COc1ccc(OC)c(S(=O)(=O)ON2C(=O)c3ccccc3C2=O)c1	1.6	19.5	56.9*	0.5	-6.8	10.9
Cc1cc(C)cc(N2C(=O)C=CC2=O)c1	-6.6	nt	nt	nt	-11.1	95.3*
COc1ccc(S(=O)(=O)Oc2ccc3ccccc3c2)cc1	-5.4	-7.7	4.5	-1.9	-11.0	5.9
